We go through 38 variants from the RNAGym collection of RNA variant scans (doi:10.1126/science.aae0568).

Fewer inactive variants are shown than the library holds. Bounds are passed on as bounds.

B1: tRNA (parent)
chain: GUUCCGUUGGCGUAAUGGUAACGCGUCUCCCUCCUAAGGAGAAGACUGCGGGUUCGAGUCCCGUACGGAACG

In the data set the parent is B1. The data set can be described thus: yeast fitness relative to wild type (ratio to wild type); higher = fitter; tRNA-Arg(CCU), competitive growth, 37 C, YPD. The method in brief:
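Changes in genotype frequencies gave Darwinian fitness relative to wild type. Frequencies were read by 100-nucleotide paired-end sequencing of gene amplicons before and after pooled Saccharomyces cerevisiae strains, carrying tRNA-Arg(CCU) gene variants at the native locus, were competed in YPD at 37°C for 24 hours in six replicates. A genotype was kept only with ≥ 100 starting reads, and estimates < 0.5 were set to 0.5.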
As to GUUCCGUUGGCGUAAUGGAAACGCGUCUCCCUCCUAAGAAGAAGACUGCGGGUUCGAGUCCCGUACGGAACG [U19A G39A], the yeast fitness is 0.846.

For the variant GUUCCGUUGGCGUAAUGGAAACGCGUCUCCCUCCUAAGCAGAAGACUGCGGGUUCGAGUCCCGUACGGAACG [U19A G39C], the yeast fitness was determined as 0.742.

Regarding GUUCCGUUGGCGUAAUGGAAACGGGUUUCACUCCUGAGGAGAAGACUGCGGCUUCGAGUCCCGUACGGAACG [U19A C24G C27U C30A A36G G52C], the yeast fitness was not above 0.5.

With GUUCCGUUGGCGUAAUGGAAACGCGUCUCCCUCCUAAGGAGAAGACUGUGGGUUCGAGUCCCGUACGGAACG [U19A C49U], the yeast fitness was 1.03.

Turning to GUUCCGUUGGCGUAAUGGAAACGCGUCUCCCUCCUAAGGAGAAGACUGAGGGUUCGAGUCCCGUACGGAACG [U19A C49A], the yeast fitness is 0.642.

For GUUCCGUUGGCGUAAUGGCCACGAGUCUCCCUCCUAAGGAGAAGACUGCGGGUUCAAGUCCCGUACGGAACG [U19C A20C C24A G56A], the yeast fitness is not above 0.5.

With GUUCCGUUGGCGUAAUGGAAACGGGUCUUCCUCCUAAGGAGAAGACUGCGGCUUCGAGUCCCGGACGGAACG [U19A C24G C29U G52C U64G], the yeast fitness was not above 0.5.

In the case of GUUCCGUUGGCGUAAUGCUAACGCGGCUCCCUCCUAAGGAGAAGACUGCGGGUUCGAGUCCCGUACGGAACG [G18C U26G], the yeast fitness was found to be 0.644.

Turning to GUUCCGUUGGCGUAAUGGAAACGCGUCUUCCUCCUAAGGAGAAGACUGCGGGUUCGAGUCCCGUACCGGACG [U19A C29U G67C A69G], the yeast fitness was not above 0.5.

For GUUCCGUUGGCGUAAUGGAAACGCGUCUCCCUCCUAACGAGAAGACUGCGGGUUCCAGUCCCGUACGGAACG [U19A G38C G56C], the yeast fitness is not above 0.5.

Turning to GUUCCGUUGGCGUAAUGGAAACCCGUCUCGCUCCUAAGGAGAAGACAGCGGGUUCGAGUCCCGUACGGAACG [U19A G23C C30G U47A], the yeast fitness turned out to be 0.594.

For the variant GUUCCGUUGGCGUAAUGGCUACGCGUCUCCCUCCUAAGGAGAAGACUGCGGGUUAGAGUCCCGUACGGAACG [U19C A20U C55A], the yeast fitness was not above 0.5.

For GUUCCGUUGGCGUAAUGGCUACGCGUCUUCCUCCUAAGGACAAGACUGCGGGUUCGAGUCCCGUACGGAACG [U19C A20U C29U G41C], the yeast fitness is not above 0.5.

On to GUUCCGUUGGCGUAAUGGAAAGGUGUCUCCCUGCUGAGGAGAAGACUGCGGGUUCGAGUCCCGUACGGAACG [U19A C22G C24U C33G A36G], for which the yeast fitness is 0.581.

GUUCCGUUGGCGUAAUGGAAACGCGUCUCCCUCCUCAGGAGAAGACUGCGCGUUCGAGACCCGUACGGAACG [U19A A36C G51C U59A]: the yeast fitness is not above 0.5.

Regarding GUUCCGUUGGCGUAAUGGAAAGGUGUCUCCCUGCUAAGGAGAAGACUGCGGGUUCGAGUCCCGUACGGAACG [U19A C22G C24U C33G], the yeast fitness was found to be 0.674.

For the variant GUUCCGUUGGCGUAAUGGAAACGCGUCUCGCUCCUAAGGCGAAGACUGCGGGUUCGAGUCCGGUAGGGCACG [U19A C30G A40C C62G C66G A69C], the yeast fitness was not above 0.5.

GUUCCGUUGGCGUAAUGGCCACGCGUCUCCCUCCUAAGGAGAAGACUGCGGGUUCGAGUCCCGUACGGAUCG [U19C A20C A70U]: the yeast fitness worked out at 0.65.

For GUUCCGUUGGCGUAAUGGAAACGCGUGUCCUUCCUAAGGAGAAGACUGCGGGUUCGAGUCCCGUACGGUACG [U19A C27G C31U A69U], the yeast fitness was not above 0.5.

For GUUCCGUUGGCGUAAUGGAAACGCGUCUCUAUCCUAAGGAGAAGACUGCGGGUUCGAAUCCCGUACCGAACG [U19A C30U C31A G58A G67C], the yeast fitness is not above 0.5.

On to GUUCCGUUGGCGUAAUGGAAACGCGUCUCCCUCCUAAGGAGAAGACUGGGGGUUCUAGUCCCGUACGGAACG [U19A C49G G56U], for which the yeast fitness came to 0.558.

For GUUCCGUUGGCGUAAUGGCAGCGCGGCUCCCUCCUAAGGAGAAGACUGUGGGUUCGAGUCCCGUACGGAACG [U19C A21G U26G C49U], the yeast fitness came to 0.745.

As for GUUCCGUUGGCGUAAUGGAAACGCGUCUCCCUCCUAAGGAGAAGACUGCGGGUACGAGUCCCGUACGGAACG [U19A U54A], the yeast fitness is 0.706.

For GUUCCGUUGGCGUAAUGGAAACGCGUAUCCCUCCUAAGGAGAAGAAUGCGGGUUCGAGUCCCGUACAGAACG [U19A C27A C46A G67A], the yeast fitness is not above 0.5.

Consider GUUCCGUUGGCGUAAUGGAAACGCGUCUCACUCCUAAGGAGAAGACUGCGGGUUCGAGUCCCGUACGGAACG [U19A C30A], for which the yeast fitness is 0.812.

In the case of GUUCCGUUGGCGUAAUGGCCACGCGUCUCCGUCCUAAGGAGAAGACUGCGGGUUCGAGUCCCGUACGGACCG [U19C A20C C31G A70C], the yeast fitness is not above 0.5.

GUUCCGUUGGCGUAAUGUUAACGCGACUCCCUCCUAAGGAGAAGACUGCGGGUUCGAGUCCCGUACCGAACG [G18U U26A G67C]: the yeast fitness was not above 0.5.

Consider GUUCCGUUGGCGUAAUGGAAACGCGUCUCCCUCCUAAGGAGAAGAUUGCGGGUUCGAGUCCCGUACAGAACG [U19A C46U G67A], for which the yeast fitness was determined as 0.957.

As for GUUCCGUUGGCGUAAUGGAAACGCGUCUCCCUCCUAAGGAGAAGACAGCGGCUUCGAGUCCCGUACGGAACG [U19A U47A G52C], the yeast fitness is not above 0.5.

On to GUUCCGUUGGCGUAAUGGAAACGAGUCUCGCUCUUAAGGAGAAGACUGCGGCUUCGAGUCCCGUACGGAACG [U19A C24A C30G C34U G52C], for which the yeast fitness is not above 0.5.

For the variant GUUCCGUUGGCGUAAUGGCAACGCGUCUCCCUCCUUAGGAGAAGACUGCGGGUUCGAGUCCGGUACGGAACG [U19C A36U C62G], the yeast fitness is 0.529.

For the variant GUUCCGUUGGCGUAAUGGAAACGCGUCUCCCUCCUAAGAAGAAAACUGCGGGUUCGAGUCCCGUACGGAACG [U19A G39A G44A], the yeast fitness amounted to 0.873.

With GUUCCGUUGGCGUAAUGGAAACGCGUCUCCCUCCUAAGGAGAAGACUGAGGGUGCGAGACCCCUACGGGACG [U19A C49A U54G U59A G63C A69G], the yeast fitness was not above 0.5.

Turning to GUUCCGUUGGCGUAAUGCUAACGCGUCUCCCUCCUAAGGAGAAGACCGCGGGUUCGAGUCCCGUACGGAACG [G18C U47C], the yeast fitness stood at 0.658.

Regarding GUUCCGUUGGCGUAAUGGAAACGCGUAUCCCUCCUAAGGAGAAGAAUGCGGGUUCGAGUCCCGUACGGAACG [U19A C27A C46A], the yeast fitness turned out to be 0.506.

As to GUUCCGUUGGCGUAAUGGAAACGCGUUUCCCUCCUAAGGAGAAGACUGCGGGUUCGAGUCCCGUUCGGAACG [U19A C27U A65U], the yeast fitness stood at 0.717.

GUUCCGUUGGCGUAAUGGAAACGCGUCACCGUCCUAAGGAGAGGGCUGCGGGUUCGAGUCCCGUACGGAACG [U19A U28A C31G A43G A45G]: the yeast fitness was not above 0.5.

For the variant GUUCCGUUGGCGUAAUGGCUACGCGUCUCCCUCCUAAGGAGAAGACUGCGGGUUCGAGUCCCGUACGGAACG [U19C A20U], the yeast fitness came out at 0.941.
